Assays:
[1] = target: T1, estrogen receptor (Homo sapiens, UniProt P03372); assay: Inhibition of radioligand binding to estrogen receptor (unknown origin) at 1 uM relative to control
T1 sequence (P03372 whole entry): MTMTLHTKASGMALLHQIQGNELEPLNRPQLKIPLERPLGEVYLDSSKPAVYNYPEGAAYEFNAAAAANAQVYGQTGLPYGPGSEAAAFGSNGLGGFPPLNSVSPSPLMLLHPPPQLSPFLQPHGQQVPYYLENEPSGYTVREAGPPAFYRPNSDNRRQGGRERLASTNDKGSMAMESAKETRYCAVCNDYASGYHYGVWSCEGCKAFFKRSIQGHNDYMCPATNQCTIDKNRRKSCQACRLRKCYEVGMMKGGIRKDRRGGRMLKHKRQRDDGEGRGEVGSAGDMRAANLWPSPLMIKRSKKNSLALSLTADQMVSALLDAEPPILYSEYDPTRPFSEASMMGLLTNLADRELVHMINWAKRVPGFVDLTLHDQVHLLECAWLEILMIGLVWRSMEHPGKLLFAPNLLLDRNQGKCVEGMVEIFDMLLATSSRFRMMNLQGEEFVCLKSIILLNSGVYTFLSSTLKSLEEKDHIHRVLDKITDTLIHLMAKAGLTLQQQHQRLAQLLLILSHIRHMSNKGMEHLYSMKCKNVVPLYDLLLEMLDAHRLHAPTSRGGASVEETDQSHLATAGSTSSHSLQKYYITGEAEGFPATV

[2] = Protein binding in rat plasma; type: ADME, cell-free; conditions: read-out: PPB (converted)
[3] = target: T2, Glucocorticoid receptor (Canis lupus familiaris, UniProt A0A8C0QLS2); assay: (§1) Antagonist activity at dog glucocorticoid receptor in primary hepatocytes assessed as dexamethasone-induced tyrosine amino transferase activity preincubated for 30 mins followed by dexamethasone addition measured after 20 hrs; type: cell-based
T2 sequence (A0A8C0QLS2 whole entry): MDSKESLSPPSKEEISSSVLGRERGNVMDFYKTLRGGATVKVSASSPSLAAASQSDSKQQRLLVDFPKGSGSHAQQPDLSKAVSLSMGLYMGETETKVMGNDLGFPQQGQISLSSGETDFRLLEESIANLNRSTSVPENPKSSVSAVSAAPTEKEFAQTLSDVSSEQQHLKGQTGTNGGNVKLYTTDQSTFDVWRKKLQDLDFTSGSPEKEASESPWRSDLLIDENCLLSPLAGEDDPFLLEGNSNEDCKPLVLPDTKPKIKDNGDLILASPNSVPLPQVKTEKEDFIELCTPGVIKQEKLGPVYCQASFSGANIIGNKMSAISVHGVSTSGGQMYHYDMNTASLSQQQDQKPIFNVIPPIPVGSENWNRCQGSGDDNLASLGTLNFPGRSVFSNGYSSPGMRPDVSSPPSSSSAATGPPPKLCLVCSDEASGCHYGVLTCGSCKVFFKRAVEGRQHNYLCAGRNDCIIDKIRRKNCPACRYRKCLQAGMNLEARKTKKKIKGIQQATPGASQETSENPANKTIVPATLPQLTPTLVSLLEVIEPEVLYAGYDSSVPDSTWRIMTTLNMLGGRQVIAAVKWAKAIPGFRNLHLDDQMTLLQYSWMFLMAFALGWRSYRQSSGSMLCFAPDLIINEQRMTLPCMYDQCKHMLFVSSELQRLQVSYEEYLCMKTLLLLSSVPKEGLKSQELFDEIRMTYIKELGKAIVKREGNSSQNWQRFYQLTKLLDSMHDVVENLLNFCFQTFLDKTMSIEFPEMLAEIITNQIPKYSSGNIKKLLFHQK

[4] = target: T3, Glucocorticoid receptor (Canis lupus familiaris) (UniProt A0A8C0QLS2); assay: as §1; type: cell-based
T3 sequence (whole entry): T2 sequence (A0A8C0QLS2 whole entry)

[5] = target: Cytochrome P450 2C9 (Homo sapiens, UniProt P11712); assay: Time-dependent inhibition of CYP2C9 (unknown origin); type: ADME
[6] = Cmax in Sprague-Dawley CD-1 rat plasma at 5 mg/kg, po administered through gavage measured up to 24 hrs by LC/MS analysis; type: ADME, organism-based; parameters: dose 5 mg/kg, route oral
How it was run: (§2)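 Jugular-catheterized male Sprague Dawley CD-1 rats (220-250g). Oral arm: five rats, 5mg/kg gavage, 1mg/mL in DMSO:0.5% methylcellulose 10:90, 5mL/kg, sampled pre-dose and 0.25-24 h. i.v. arm: three rats, 1mg/kg, 0.5mg/mL in DMSO:PEG400:propylene glycol 10:45:45, sampled pre-dose and 0.08-24 h. Plasma by LC/MS.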

[7] = organism: Macaca mulatta; assay: Agonist activity at monkey glucocorticoid receptor in primary hepatocytes assessed as induction of tyrosine amino transferase activity measured after 20 hrs; type: cell-based
[8] = target: Cytochrome P450 2C19 (Homo sapiens, UniProt P33261); assay: Time-dependent inhibition of CYP2C19 (unknown origin); type: ADME
[9] = target: T4, Glucocorticoid receptor (Homo sapiens, UniProt P04150); assay: Antagonist activity at glucocorticoid receptor in human HepG2 cells assessed as inhibition of dexamethasone-induced tyrosine amino transferase activity preincubated for 30 mins followed by dexamethasone addition measured after 20 hrs; type: cell-based
T4 sequence (P04150 whole entry): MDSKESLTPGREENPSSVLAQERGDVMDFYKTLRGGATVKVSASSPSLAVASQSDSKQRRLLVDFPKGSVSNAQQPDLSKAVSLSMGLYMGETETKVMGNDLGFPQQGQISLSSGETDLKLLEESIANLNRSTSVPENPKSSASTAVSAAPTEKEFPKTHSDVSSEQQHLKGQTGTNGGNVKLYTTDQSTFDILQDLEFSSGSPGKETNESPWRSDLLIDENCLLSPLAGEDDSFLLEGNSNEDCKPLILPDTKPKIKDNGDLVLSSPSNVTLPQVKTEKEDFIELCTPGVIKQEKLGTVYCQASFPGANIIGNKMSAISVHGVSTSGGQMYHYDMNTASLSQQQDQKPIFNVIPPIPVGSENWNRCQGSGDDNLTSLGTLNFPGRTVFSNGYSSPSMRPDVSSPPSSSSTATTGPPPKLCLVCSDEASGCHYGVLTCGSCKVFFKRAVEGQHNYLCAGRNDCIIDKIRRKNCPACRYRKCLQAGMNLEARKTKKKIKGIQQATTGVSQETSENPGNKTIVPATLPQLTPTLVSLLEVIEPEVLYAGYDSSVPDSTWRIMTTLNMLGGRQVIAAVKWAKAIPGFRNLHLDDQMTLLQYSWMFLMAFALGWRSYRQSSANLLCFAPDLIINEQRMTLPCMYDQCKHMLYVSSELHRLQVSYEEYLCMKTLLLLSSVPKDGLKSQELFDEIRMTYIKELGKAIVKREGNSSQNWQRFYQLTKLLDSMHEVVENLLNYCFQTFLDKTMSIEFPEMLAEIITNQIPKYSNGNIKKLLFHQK

[10] = AUC in Sprague-Dawley CD-1 rat plasma at 5 mg/kg, po administered through gavage measured up to 24 hrs by LC/MS analysis; type: ADME, organism-based; parameters: dose 5 mg/kg, time < 24 hr, route oral; how it was run: as §2

Cytochrome P450 2C19, sequence (P33261 whole entry): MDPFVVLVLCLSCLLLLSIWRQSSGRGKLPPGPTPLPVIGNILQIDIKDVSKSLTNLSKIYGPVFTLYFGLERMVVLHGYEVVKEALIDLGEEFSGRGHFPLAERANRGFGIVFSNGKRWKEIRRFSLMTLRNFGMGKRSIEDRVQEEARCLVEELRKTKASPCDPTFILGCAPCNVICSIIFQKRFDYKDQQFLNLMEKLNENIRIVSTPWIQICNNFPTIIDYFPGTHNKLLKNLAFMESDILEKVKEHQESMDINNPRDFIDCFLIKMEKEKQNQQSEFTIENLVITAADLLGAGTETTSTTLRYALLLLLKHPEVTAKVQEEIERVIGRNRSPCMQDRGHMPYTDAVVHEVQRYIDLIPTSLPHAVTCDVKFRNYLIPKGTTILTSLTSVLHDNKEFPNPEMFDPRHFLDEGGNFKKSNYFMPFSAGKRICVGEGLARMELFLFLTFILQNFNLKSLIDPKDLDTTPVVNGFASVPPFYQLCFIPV
Cytochrome P450 2C9, sequence (P11712 whole entry): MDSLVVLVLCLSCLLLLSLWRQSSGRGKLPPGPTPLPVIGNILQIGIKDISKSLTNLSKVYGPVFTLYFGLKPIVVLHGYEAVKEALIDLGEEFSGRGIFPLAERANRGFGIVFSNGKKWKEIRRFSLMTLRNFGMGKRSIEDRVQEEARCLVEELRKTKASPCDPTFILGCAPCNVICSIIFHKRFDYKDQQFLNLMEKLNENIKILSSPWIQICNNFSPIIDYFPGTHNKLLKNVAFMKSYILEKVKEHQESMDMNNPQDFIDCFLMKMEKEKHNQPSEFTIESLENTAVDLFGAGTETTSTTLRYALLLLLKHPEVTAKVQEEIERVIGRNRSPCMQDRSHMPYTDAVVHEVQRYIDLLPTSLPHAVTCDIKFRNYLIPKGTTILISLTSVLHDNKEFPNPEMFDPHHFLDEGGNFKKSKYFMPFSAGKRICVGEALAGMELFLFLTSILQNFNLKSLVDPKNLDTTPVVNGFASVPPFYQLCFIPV

Q: For `Cn1cc(S(=O)(=O)N2CCC3=Cc4c(cnn4-c4ccc(F)cc4)C[C@]3(C(=O)c3cc(C(F)(F)F)ccn3)C2)cn1` [RELACORILANT], which inhibition at 1 µM [1] is on record?
A: < 10%

Q: What about the fraction unbound [2] of the same compound?
A: 0.003

Q: And the Ki [3]?
A: > 10 µM

Q: And the Imax [4]?
A: 31%

Q: And the TDI [5]?
A: Not Active

Q: And the Cmax [6]?
A: 297 ng/mL

Q: What about the Emax [7] of the same compound?
A: 0%

Q: What about the TDI [8] of the same compound?
A: Not Active

Q: And the Ki [9]?
A: 7.2 nM

Q: And the AUC at 24 h [10]?
A: 1550 ng·h/mL
